Results: publication PMC10888821 (bioRxiv, 2024)
The star is where a group is joined. K(dnp) = lysine 2,4-dinitrophenyl (Nε-2,4-dinitrophenyl-lysine); Mca = COc1ccc2c(CC(=O)*)cc(=O)oc2c1

Tests used:
Sm20S β2 subunit [1] = target: T1, Sm20S β2 subunit (Schistosoma mansoni, UniProt G4VSW3); assay: Dose-response assay of purified Sm20S with Z-LRR-amc; type: biochemical; conditions: read-out: inhibition of β2 subunit activity
T1 sequence (G4VSW3 39-281): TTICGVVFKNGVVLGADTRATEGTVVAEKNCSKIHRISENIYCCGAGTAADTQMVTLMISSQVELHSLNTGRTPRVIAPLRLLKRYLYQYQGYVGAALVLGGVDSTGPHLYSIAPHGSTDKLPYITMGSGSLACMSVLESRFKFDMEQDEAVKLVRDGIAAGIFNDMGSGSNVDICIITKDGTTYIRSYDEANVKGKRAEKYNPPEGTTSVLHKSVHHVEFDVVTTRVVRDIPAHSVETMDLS
T1 sequence (UPI0001A6248C 1-194 partner): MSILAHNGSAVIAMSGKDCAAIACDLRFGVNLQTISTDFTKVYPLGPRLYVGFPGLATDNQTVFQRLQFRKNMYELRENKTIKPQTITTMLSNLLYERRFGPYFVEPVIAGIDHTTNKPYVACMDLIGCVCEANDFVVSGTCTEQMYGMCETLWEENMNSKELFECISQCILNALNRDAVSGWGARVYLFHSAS
Summary of the method: (§1)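 Purified Sm20S was obtained from adult S. mansoni worms by ammonium sulfate precipitation, gel filtration and DEAE anion exchange. It was preincubated 15 min with test compound (20 μM to 9 nM, or 740 nM to 0.3 nM), then given 10 μM substrate: Suc-LLVY-amc (β5), Z-LLE-amc (β1) or Z-LRR-amc (β2). Maximum velocity over 8 sequential readings (RFU/sec) was normalized to 0.1% DMSO. Technical triplicates.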

[2] = system: 20S proteasome of three Schistosoma species; assay: Cross-species inhibition profile of schistosome lysates; type: biochemical, S. mansoni, S. haematobium, S. japonicum; conditions: lysates pre-incubated with 500 nM
Summary of the method: (§2)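 Extracts of S. haematobium (0.625 μg/μL), S. japonicum and S. mansoni (1.25 μg/μL each) were enriched by ammonium sulfate precipitation. Proteasome amount was normalized by labelling with 2 μM Me4BodipyFL-Ahx3Leu3VS (37°C, 3 h) and in-gel fluorescence. Extracts were preincubated 1 h with test compound (0.125% DMSO vehicle), then mixed with an equal volume of 20 μM β1/β2 mca substrate or 40 μM Z-FNKL-amc. Buffer: 100 mM Tris pH 7.5, 50 μM E-64, 1 mM AEBSF, 2 μM pepstatin, 0.03% SDS. Triplicate wells at 24°C.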

Sm20S β1 subunit [3] = target: T2, Sm20S β1 subunit (Schistosoma mansoni, UniProt G4V926); assay: Inhibition of single-step enriched Sm20S, β1 substrate; type: biochemical
T2 sequence (G4V926 26-225): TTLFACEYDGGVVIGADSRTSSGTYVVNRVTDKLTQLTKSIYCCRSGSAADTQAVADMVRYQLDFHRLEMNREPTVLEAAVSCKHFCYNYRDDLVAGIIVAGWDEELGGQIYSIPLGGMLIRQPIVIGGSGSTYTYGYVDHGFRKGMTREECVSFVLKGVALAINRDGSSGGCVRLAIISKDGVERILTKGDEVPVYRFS
Summary of the method: (§3)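 Sm20S was single-step enriched: worm lysate in Tris/E-64 pH 7.5, ammonium sulfate precipitation at 30 and 60% saturation, then 100 kDa concentration. Assay buffer contained pepstatin, E-64 and AEBSF. Substrates were mca-VDQMDGW-K(dnp)-NH2 (β1), mca-FnKRR-K(dnp)-NH2 (β2) and FNKL-amc (β5), tested across test compound concentrations. Reads were at ex/em 320/400 (mca) or 340/460 (amc). Technical triplicates.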

Sm20S β2 subunit [4] = target: T1, Sm20S β2 subunit; assay: Inhibition of single-step enriched Sm20S, β2 substrate; type: biochemical
Summary of the method: as §3

Sm20S β2 = assay: Sm20S pre-incubated with 10 μM inhibitor, assayed with mca-FnKRR-K; type: biochemical, Schistosoma mansoni; conditions: extended pre-incubation with 10 μM inhibitor
Summary of the method: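 Sm20S was pre-incubated with test compound, then assayed with mca-FnKRR-K(dnp) and Z-LRR-amc. Fluorescence was read at 24°C: ex/em 320/400 nm (mca) and 360/460 nm (amc). Technical triplicates.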

Sm20S β1 subunit [5] = target: T2, Sm20S β1 subunit; assay: Dose-response assay of purified Sm20S with Z-LLE-amc; type: biochemical
Summary of the method: as §1

Sm20S β5 subunit [6] = target: T3, Sm20S β5 subunit (Schistosoma mansoni, UniProt A0A5K4F079); assay: Dose-response assay of purified Sm20S with Suc-LLVY-amc; type: biochemical; conditions: 500 nM inhibitor
T3 sequence (A0A5K4F079 63-264): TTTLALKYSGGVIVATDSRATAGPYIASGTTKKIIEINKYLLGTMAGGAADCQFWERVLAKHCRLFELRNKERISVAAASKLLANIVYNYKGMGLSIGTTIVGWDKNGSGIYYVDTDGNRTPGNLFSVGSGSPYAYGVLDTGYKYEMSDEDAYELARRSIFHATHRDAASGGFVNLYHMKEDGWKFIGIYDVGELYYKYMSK
Summary of the method: as §1

Sm20S β5 subunit [7] = target: T3, Sm20S β5 subunit; assay: Inhibition of single-step enriched Sm20S, β5 substrate; type: biochemical
Summary of the method: as §3

[8] = system: 20S proteasome β2 subunit of three Schistosoma species; assay: Proteasome inhibition in three Schistosoma species, β2 substrate; type: biochemical, S. mansoni, S. haematobium, S. japonicum
Summary of the method: as §2

[9] = system: 20S proteasome β1 subunit of three Schistosoma species; assay: Proteasome inhibition in three Schistosoma species, β1 substrate; type: biochemical, S. mansoni, S. haematobium, S. japonicum; conditions: 500 nM, single-step enriched 20S, across the three species
Summary of the method: as §2

[10] = system: 20S proteasome β5 subunit of three Schistosoma species; assay: Proteasome inhibition in three Schistosoma species, β5 substrate; type: biochemical, S. mansoni, S. haematobium, S. japonicum
Summary of the method: as §2

Sh20S β1 = assay: Proteasome inhibition in enriched extract, β1 substrate, S. haematobium; type: biochemical; conditions: 1 μM
Summary of the method: as §2

Sm20S β1 [11] = assay: Proteasome inhibition in enriched extract, β1 substrate, S. mansoni; type: biochemical; conditions: 1 μM
Summary of the method: as §2

Sj20S β1 = assay: Proteasome inhibition in enriched extract, β1 substrate, S. japonicum; type: biochemical; conditions: 1 μM
Summary of the method: as §2

Sm20S β5 subunit [12] = target: T3, Sm20S β5 subunit; assay: Substrate hydrolysis by purified Sm20S, β5 substrates; type: biochemical
Summary of the method: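 Purified Sm20S (10 nM) was incubated with 2-fold serial dilutions of Ac-FNKL-amc or Suc-LLVY-amc. Hydrolysis was monitored at 24°C (ex/em 360/460 nm) and activity was compared as a function of substrate concentration. Technical triplicates.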

Sm20S β1 [13] = assay: Substrate hydrolysis by purified Sm20S, β1 substrates; type: biochemical, Schistosoma mansoni; conditions: between 16 and 250 μM substrate
Sm20S β1 [14] = assay: Inhibition of Sm20S hydrolysis of mca-VDQMDGW-K; type: biochemical, Schistosoma mansoni
[15] = 500 nM, single-step enriched 20S, across the three species

CC(C)C[C@H](NC(=O)[C@H](CCc1ccccc1)NC(=O)CN1CCOCC1)C(=O)N[C@@H](Cc1ccccc1)C(=O)N[C@@H](CC(C)C)C(=O)[C@@]1(C)CO1 [CFZ, carfilzomib]
inhibition at 0.5 µM (Sm20S β2 subunit [1]): ~40%
cross-species subunit inhibition profile [2]: inhibited β5 and β2 more than β1
IC50 for the β1 subunit (Sm20S β1 subunit [3]; single-step enriched Sm20S, β1 substrate): not inhibitory
IC50 (Sm20S β2 subunit [4]): 288 ± 90 nM
effect on Sm20S β2 activity (Sm20S β2): inactivated
inhibition at 0.5 µM (Sm20S β1 subunit [5]; read-out: inhibition of β1 subunit activity): ~40%
inhibition of β5 subunit activity (Sm20S β5 subunit [6]): completely inhibited
IC50 (Sm20S β5 subunit [7]): 2.5 ± 0.51 nM

C[C@@]12OC(=O)[C@]1([C@@H](O)[C@@H]1C=CCCC1)NC(=O)[C@@H]2CCCl [MZB, marizomib]
reduction of β2 activity [8, 15]: 66 to 48%
reduction of β1 activity [9]: 61 to 34%
reduction of β5 activity [10, 15]: complete inactivation

CCCCCC(=O)N[C@@H](Cc1c[nH]c2ccccc12)C(=O)N[C@@H](Cc1c[nH]c2ccccc12)C(=O)N[C@@H](Cc1ccccc1)C(=O)[C@@]1(C)CO1 [carmaphycin-17]
decrease of Sh20S β1 activity (Sh20S β1): 20%
decrease of Sm20S β1 activity (Sm20S β1 [11]): 20%
inhibition of β2 subunits ([8]; 1 μM, three species): ~ 60%
reduction of Sj20S β1 activity (Sj20S β1): 47%
inhibition of β5 subunits ([10]; 1 μM, three species): complete inhibition

Ac-FNKL-amc
substrate concentration of maximal cleavage activity (Sm20S β5 subunit [12]): 25 µM
cleavage rate relative to Suc-LLVY-amc (Sm20S β5 subunit [12]; 25 μM substrate): ~ four-fold

mca-VDQMDGW-K(dnp)-NH2 (Mca-VDQMDGW-{K(dnp)-NH2}) [VDQMD*GW]
cleavage efficiency relative to LLE-amc (Sm20S β1 [13]): ~ 2 fold

CC(C)C[C@H](NC(=O)[C@H](Cc1ccccc1)NC(=O)c1cnccn1)B(O)O [BTZ, bortezomib]
inhibition at 0.5 µM (Sm20S β2 subunit [1]): ~35%
cross-species subunit inhibition profile [2]: preferentially inhibited β1 and β5
inhibition of mca-VDQMDGW-K(dnp) hydrolysis by Sm20S (Sm20S β1 [14]): inhibited
IC50 (Sm20S β1 subunit [3]): 49.84 ± 0.24 nM
IC50 using the β2 substrate (Sm20S β2 subunit [4]; single-step enriched Sm20S, β2 substrate): did not inhibit
effect on Sm20S β2 activity (Sm20S β2): only partially inhibited
inhibition of β1 subunit activity (Sm20S β1 subunit [5]; 500 nM inhibitor, Z-LLE-amc): completely inactivated
inhibition of β5 subunit activity (Sm20S β5 subunit [6]): completely inactivated
IC50 (Sm20S β5 subunit [7]): 18 ± 2.05 nM
